VIM-2 inh: blocks Pseudomonas aeruginosa VIM-2 metallo-beta-lactamase; inhibition, % at 5.6 µM; purified VIM-2, nitrocefin hydrolysis, epi-absorbance fluorescence; 0.89% of 290,000 active;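 active = inhibition above the mean of all tested compounds plus 3 SD, cutoff set per screening run, cut at about 7.5% in these data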;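 also: red hydrolysis product quenches plate fluorescence so inhibitors raise well fluorescence; 0% = enzyme with DMSO and 100% = DMSO without enzyme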
IMP-1 inh: inhibitors of Pseudomonas aeruginosa IMP-1 metallo-beta-lactamase; purified IMP-1, nitrocefin hydrolysis, epi-absorbance fluorescence; 0.45% of 290,000 active; inhibition, % at 5.6 µM; AID 1556;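 active = inhibition above the mean plus 3 SD of all compounds in the same screening run, cut at about 4.5% in these data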;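 also: 0% = IMP-1 with DMSO and 100% = DMSO wells lacking enzyme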
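assay system = purified recombinant IMP-1 metallo-beta-lactamase enzyme | schedule = 15 min preincubation plus 25 min reaction at 25 °C | signal = Epi-absorbance fluorescence, 480 nm excitation, 530 nm emission | read-out basis = percent inhibition from optical density relative to buffer-blank wells | controls = IMP-1 with DMSO as 0%, enzyme-free DMSO as 100%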
TRPML3 ag: human mucolipin-3 channel agonism. activation, % at 3 µM. 0.29% of 220,000 active. HEK293 TRPML3-YFP, Fluo-8 calcium fluorescence; 100% = the carbachol control signal. Q8TDD5;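 active = activation above its plate's cutoff, the mean activation of the plate's test wells plus 3 SD, cut at about 12% in these data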;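 also: 0% = DMSO only wells and 100% = carbachol wells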
Target sequence (Q8TDD5 whole entry, looked up): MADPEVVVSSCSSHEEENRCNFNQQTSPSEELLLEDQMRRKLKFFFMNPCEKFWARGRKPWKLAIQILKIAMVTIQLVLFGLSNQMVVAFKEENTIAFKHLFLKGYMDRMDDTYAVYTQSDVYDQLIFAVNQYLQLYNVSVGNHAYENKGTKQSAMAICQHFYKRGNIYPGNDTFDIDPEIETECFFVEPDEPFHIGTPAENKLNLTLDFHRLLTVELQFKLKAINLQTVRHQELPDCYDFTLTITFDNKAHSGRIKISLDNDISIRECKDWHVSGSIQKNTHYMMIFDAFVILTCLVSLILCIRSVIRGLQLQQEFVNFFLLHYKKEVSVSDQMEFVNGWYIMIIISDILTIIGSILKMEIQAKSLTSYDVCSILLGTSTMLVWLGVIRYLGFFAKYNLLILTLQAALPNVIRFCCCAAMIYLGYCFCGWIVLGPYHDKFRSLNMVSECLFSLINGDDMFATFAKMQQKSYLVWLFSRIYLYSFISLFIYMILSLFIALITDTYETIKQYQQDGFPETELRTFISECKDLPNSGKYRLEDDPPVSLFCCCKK
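Material: HEK293 cells stably carrying human TRPML3-YFP; compound dosing: single dose, 3 µM final nominal compound, 0.3% DMSO final; incubation: 1-h 37 °C dye load, 5-s basal, 120-s post-compound reads; technique: Fluo-8 intracellular calcium fluorescence, excitation 470-495 nm, emission 515-575 nm; read-out basis: percent activation from peak-to-basal fluorescence ratio, scaled between DMSO and carbachol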
zfTRPN1 agonist: activates the zebrafish TRPN1 channel; 0.18% of 220,000 active; HEK293 zebrafish TRPN1-YFP, Fluo-8 calcium fluorescence; 100% = response to 87 µM carbachol; activation, % at 3 µM; AID 1424;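 active = activation above its plate's cutoff, the mean activation of test wells on that plate plus 3 SD, cut at about 19% in these data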;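 also: 0% = DMSO alone and 100% = 87 µM carbachol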
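Assay system: Zebrafish TRPN1-YFP in HEK293 cells | Incubation: Dye loading 1 h at 37 °C, then 30 min room temperature | Measured by: Kinetic Fluo-8 fluorescence, ex 470-495, em 515-575 nm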
CRFBP-R2 block: antagonists of CRF-binding protein/CRF-R2 receptor complex; HEK293 CRF-R2/CRF-BP, CRF-induced calcium fluorescence; AID 588475; 0.59% of 350,000 active; inhibition, % at 11.8 µM;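 active = inhibition of the ligand-induced calcium signal above about 50% at the single tested concentration, limit read from the data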
CRFBP-R2 agonist: CRF-BP/CRF-R2 complex agonism. 0.46% of 350,000 active. activation, % at 13.2 µM. HEK293 CRF-R2/CRF-BP, calcium dye fluorescence (FLIPR); percent of saturating CRF peptide response. AID 588473;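 active = activation of at least 50%, plus an integration ratio under a set limit after plate pattern correction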;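 also: plate controls were neutral control wells without compound for no effect and CRF at EC100 for full effect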
Numbers without * were called inactive; . = no result shown. The list is not random: actives were taken first. Their share in the collection is about 2.1%.

SMILES	VIM-2 inh	IMP-1 inh	TRPML3 ag	zfTRPN1 agonist	CRFBP-R2 block	CRFBP-R2 agonist
CCCC(=O)OCC(=O)NCc1ccc(Cl)cc1	-3	-1	0	-1	-1	0
COC(=O)c1cc(-c2ccc(OC)c(OC)c2)c2c(=O)[nH]c(=O)n(C)c2n1	9.4*	-3	.	.	25	-12
Cc1ccccc1-c1cc(C(=O)NCc2cccc(C(F)(F)F)c2)n(CC2CC(c3cccnc3)=NO2)n1 (centres undefined)	.	.	.	.	19	1
CCCCCCc1cc2cc(C(=O)Nc3ccccc3OC)c(=O)oc2cc1O	-2	-3	1	2	-1	102*
COc1ccc(OCc2cccc(C(=O)Nn3cc([N+](=O)[O-])cn3)c2)cc1	-2	-5	3	6	53*	13
Cc1cc(Cl)c2oc(C(=O)N(C)CCc3cnn(C)c3)c(C)c2c1	-2	-3	.	.	6	0
Cc1ccsc1CN(C)CC(=O)NCC(=O)Nc1ccc(F)cc1	.	.	.	.	2	-2
CC(=O)c1sc2nsc(SCCN3CCOCC3)c2c1N	0	-2	0	1	2	-2
O=C(Nc1cccc(NC(=O)C2C3CC4OC(=O)C2C4C3)c1)c1ccccc1 (centres undefined)	-3	-2	0	0	-4	4
COc1ccccc1N1CCN(C(=O)CSc2nc3ccccc3nc2N2CCC(C)CC2)CC1	-1	0	.	.	-10	0
Cc1cc2c(cc1C)C(c1ccccc1OC(C)C)CC(=O)N2 (centres undefined)	-1	-2	.	.	-36	1
CCNC(=S)NNC(=O)c1ccc(OC)cc1	-5	-3	0	1	-9	1
CC1=CC(=C(C#N)c2nc3ccccc3s2)C=C(C)N1CC1CCCO1 (centres undefined)	-1	-3	1	0	-26	64*
CC(Oc1ccc(Br)cc1)C(=O)NC1CCN(Cc2ccccc2)CC1 (centres undefined)	.	.	.	.	4	-1
Cc1c(CNC(=O)C2CCC(=O)N(CCc3ccccc3)C2)cnn1C (centres undefined)	-1	-3	.	.	-8	1
O=C(O)C(Cc1ccccc1)N1C(=O)c2cccc3cccc(c23)C1=O (centres undefined)	9.4*	-3	1	2	8	2
CC(=O)Oc1ccc(C(=O)Nc2ccc(C3(C#N)CCCC3)cc2)cc1	0	12*	.	.	-13	4
CSc1nc(NCC(C)C)c2c3c(sc2n1)CN(C)CC3	8.4*	0	1	0	2	1
COC(=O)c1ccccc1NC1OC(=O)c2ccccc21 (centres undefined)	-3	-4	0	1	4	-2
CS(=O)(=O)N(Cc1ccccc1)c1ccc(C(=O)N2CCOCC2)cc1	-3	-4	0	0	-50	123*
Cc1c(CC(=O)O)c(=O)oc2c(C)c(OCc3ccccc3Br)ccc12	1	6.9*	.	.	17	-2
O=C(CCCCn1c(=O)c2ccccc2n(Cc2ccc(F)cc2Cl)c1=O)NCc1ccco1	1	-2	-1	-2	75*	-3
COc1cccc(NC(=O)C(=O)N/N=C(\C)CC(=O)Nc2ccc(NC(C)=O)cc2)c1	-3	-3	.	.	11	-1
CN(C)c1ccc(C=NN2C(=O)CSC2=S)c(Cl)c1	.	.	.	.	40	50*
CC(c1ccccc1)N1C(=O)c2ccc(C(=O)Nc3ccccc3C(=O)O)cc2C1=O (centres undefined)	0	-1	.	.	1	0
O=C(COc1ccc2c3c(c(=O)oc2c1)CCCC3)N1C[C@H]2C[C@@H](C1)c1cccc(=O)n1C2	9.1*	1	.	.	-7	2
O=C(COc1ccc2c3c(c(=O)oc2c1)CCC3)N1CCN(c2ccccc2)CC1	11*	-3	.	.	-36	2
CN1C/C(=C\c2ccc(N3CCOCC3)cc2)C(=O)/C(=C/c2ccc(N3CCOCC3)cc2)C1	1	-2	7	10	-85	66*
N#Cc1c(Cl)nsc1NC(=O)c1ccccc1	-2	-3	21*	30*	56*	47
CC(C)(C)N=Cc1c(O)ccc2oc3c(c12)CCCC3	4	19*	.	.	-27	51*

Bioassay records deposited in PubChem BioAssay by several laboratories.
